By inhibition is commonly meant the relative decrease from the control value, in per cent.

Test [1] deals with T1, Serine/threonine-protein kinase D1 (Homo sapiens) (UniProt Q15139).
T1 sequence (whole entry): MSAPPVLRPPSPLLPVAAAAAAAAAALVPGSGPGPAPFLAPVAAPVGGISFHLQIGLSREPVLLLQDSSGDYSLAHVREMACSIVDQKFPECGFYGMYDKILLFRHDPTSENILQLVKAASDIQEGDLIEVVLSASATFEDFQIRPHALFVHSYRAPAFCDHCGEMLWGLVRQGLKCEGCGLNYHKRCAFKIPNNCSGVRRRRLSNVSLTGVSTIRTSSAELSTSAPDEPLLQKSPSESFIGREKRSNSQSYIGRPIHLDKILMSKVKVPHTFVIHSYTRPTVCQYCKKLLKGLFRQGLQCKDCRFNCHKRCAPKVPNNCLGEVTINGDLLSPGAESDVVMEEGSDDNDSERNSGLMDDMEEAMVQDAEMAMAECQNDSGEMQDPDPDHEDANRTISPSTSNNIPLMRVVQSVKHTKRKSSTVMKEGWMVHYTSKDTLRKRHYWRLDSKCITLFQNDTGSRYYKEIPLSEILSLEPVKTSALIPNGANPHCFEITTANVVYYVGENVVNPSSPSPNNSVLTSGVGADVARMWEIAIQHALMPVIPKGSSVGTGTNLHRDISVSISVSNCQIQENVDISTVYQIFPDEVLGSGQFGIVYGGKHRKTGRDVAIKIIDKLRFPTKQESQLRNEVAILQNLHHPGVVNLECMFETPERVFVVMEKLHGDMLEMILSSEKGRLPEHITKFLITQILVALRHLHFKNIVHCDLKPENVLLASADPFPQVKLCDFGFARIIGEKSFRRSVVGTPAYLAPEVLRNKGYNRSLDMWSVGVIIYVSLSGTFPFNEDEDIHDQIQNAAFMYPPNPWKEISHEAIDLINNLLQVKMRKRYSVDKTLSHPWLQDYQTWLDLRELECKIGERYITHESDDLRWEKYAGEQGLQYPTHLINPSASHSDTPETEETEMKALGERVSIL
As to the kind of experiment: Inhibition of PKD1 assessed as residual activity at 10 uM by Cherenkov counting relative to control in presence of 50 uM ATP. The gist of the method:
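Single-concentration profiling at 10 μM in a 78-kinase panel. Kinase activity is expressed as a percentage of control assays run without compound.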

Test [2] concerns the target T2, Dual specificity tyrosine-phosphorylation-regulated kinase 2 (Homo sapiens) (UniProt Q92630).
T2 sequence (whole entry): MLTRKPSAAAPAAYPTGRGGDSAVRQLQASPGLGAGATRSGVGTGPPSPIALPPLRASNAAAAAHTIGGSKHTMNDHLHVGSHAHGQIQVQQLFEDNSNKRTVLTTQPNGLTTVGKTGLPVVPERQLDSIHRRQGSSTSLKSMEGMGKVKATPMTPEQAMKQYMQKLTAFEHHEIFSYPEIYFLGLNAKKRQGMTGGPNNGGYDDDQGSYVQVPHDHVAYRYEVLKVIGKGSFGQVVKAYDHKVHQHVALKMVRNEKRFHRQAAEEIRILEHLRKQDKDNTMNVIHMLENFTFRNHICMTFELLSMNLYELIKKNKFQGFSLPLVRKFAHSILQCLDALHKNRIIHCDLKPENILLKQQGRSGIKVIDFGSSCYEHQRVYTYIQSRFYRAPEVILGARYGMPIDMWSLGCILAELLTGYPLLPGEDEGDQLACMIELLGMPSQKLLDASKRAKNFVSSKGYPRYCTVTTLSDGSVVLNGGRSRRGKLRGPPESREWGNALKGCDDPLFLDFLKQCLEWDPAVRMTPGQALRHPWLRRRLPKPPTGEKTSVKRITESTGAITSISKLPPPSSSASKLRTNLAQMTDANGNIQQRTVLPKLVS
As to the kind of experiment: Inhibition of DYRK2 assessed as residual activity at 10 uM by Cherenkov counting relative to control in presence of 50 uM ATP. The gist of the method: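 Single-point profiling at 10 µM in a panel of 78 protein kinases. Kinase activity is expressed as a percentage relative to control assays without compound.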

For test [3], the target named is Insulin receptor-related protein (Homo sapiens) (UniProt P14616). Put plainly: Inhibition of IRR assessed as residual activity at 10 uM by Cherenkov counting relative to control in presence of 5 uM ATP.
The target of test [4] is Tyrosine-protein kinase Yes (Homo sapiens) (UniProt P07947). Put plainly: Inhibition of YES1 assessed as residual activity at 0.1 uM by Cherenkov counting relative to control in presence of 20 uM ATP. The gist of the method: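 Single-concentration screen at 0.1 μM in a 76-kinase panel. ATP for each kinase was set near its Km for ATP. Residual activity is given as a percentage of control assays without compound, mean of n = 3 ± SD.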

For test [5], the target named is T3, Eukaryotic elongation factor 2 kinase (Homo sapiens) (UniProt O00418).
T3 sequence (whole entry): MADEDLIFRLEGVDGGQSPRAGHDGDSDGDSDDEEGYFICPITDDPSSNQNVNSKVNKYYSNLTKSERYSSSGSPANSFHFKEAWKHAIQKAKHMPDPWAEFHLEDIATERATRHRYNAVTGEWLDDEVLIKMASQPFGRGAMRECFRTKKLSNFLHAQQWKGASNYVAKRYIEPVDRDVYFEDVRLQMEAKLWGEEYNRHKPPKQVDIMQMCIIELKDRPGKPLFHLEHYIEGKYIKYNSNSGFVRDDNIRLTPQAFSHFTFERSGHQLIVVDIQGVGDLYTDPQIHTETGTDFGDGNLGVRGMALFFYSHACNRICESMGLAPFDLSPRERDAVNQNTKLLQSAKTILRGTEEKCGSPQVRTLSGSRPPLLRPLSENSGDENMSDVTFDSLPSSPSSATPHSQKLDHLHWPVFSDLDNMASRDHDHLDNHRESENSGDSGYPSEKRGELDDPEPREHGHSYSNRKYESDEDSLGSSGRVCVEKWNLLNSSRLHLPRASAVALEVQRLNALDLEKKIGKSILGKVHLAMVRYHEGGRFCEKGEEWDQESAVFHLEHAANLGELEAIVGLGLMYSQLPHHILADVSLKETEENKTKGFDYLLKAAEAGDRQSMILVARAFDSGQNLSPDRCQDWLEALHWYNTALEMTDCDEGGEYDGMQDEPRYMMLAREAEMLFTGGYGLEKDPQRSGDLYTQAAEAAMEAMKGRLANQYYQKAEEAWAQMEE
Put plainly: Inhibition of EF2K assessed as residual activity at 0.1 uM by Cherenkov counting relative to control in presence of 5 uM ATP. The gist of the method:
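Single-concentration screen at 0.1 µM across a panel of 76 protein kinases. Each kinase was run at an ATP concentration approximating its ATP Km. Results are % mean residual activity versus control assays without compound (n = 3 ± SD).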

For test [6], the target named is Dual specificity mitogen-activated protein kinase kinase 1 (Homo sapiens) (UniProt Q02750). As to the kind of experiment: Inhibition of MKK1 at 0.1 uM by Cherenkov counting in presence of 5 uM ATP. A digest of the protocol:
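Single-concentration selectivity screen at 0.1 μM against a panel of 76 protein kinases. Each kinase was run at an ATP level approximating its Km for ATP. Output is mean residual activity as % of the control assay without compound, n = 3 ± SD.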

Tyrosine-protein kinase Yes (Homo sapiens), sequence (P07947 2-543 limits assumed): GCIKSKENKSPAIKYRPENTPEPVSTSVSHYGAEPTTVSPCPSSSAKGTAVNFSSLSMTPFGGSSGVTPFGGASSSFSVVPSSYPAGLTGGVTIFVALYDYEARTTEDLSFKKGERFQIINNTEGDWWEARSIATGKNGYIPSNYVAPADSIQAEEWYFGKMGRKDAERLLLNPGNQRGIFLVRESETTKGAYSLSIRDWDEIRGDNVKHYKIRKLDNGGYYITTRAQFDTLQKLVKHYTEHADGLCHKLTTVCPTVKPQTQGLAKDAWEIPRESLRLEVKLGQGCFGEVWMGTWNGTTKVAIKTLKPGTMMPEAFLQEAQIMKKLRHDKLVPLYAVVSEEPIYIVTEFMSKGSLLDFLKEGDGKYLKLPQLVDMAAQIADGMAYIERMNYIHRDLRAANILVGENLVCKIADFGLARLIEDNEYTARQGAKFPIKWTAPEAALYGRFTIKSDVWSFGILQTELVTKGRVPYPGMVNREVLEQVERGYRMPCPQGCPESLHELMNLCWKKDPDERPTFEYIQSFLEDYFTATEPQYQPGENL
Insulin receptor-related protein (Homo sapiens), sequence (P14616 27-742 limits assumed): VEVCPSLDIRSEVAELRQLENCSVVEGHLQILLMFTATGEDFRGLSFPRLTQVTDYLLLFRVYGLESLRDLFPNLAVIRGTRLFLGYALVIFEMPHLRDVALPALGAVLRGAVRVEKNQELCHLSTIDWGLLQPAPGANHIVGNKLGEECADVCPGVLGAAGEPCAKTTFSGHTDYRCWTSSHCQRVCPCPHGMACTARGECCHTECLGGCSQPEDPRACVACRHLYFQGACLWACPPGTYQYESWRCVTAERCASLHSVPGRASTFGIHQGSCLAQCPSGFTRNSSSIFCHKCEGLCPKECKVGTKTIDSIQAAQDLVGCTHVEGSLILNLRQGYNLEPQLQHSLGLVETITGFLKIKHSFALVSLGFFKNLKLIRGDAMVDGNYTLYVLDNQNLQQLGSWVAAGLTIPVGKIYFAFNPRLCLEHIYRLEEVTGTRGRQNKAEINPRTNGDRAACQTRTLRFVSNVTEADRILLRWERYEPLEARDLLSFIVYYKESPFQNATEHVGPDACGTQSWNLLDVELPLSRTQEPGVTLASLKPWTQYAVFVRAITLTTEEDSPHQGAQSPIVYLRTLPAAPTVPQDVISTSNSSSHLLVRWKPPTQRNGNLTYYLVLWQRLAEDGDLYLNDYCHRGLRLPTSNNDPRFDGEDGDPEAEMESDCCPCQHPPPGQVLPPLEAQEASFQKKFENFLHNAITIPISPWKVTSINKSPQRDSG
Insulin receptor-related protein (Homo sapiens), sequence (P14616 747-1297 limits assumed): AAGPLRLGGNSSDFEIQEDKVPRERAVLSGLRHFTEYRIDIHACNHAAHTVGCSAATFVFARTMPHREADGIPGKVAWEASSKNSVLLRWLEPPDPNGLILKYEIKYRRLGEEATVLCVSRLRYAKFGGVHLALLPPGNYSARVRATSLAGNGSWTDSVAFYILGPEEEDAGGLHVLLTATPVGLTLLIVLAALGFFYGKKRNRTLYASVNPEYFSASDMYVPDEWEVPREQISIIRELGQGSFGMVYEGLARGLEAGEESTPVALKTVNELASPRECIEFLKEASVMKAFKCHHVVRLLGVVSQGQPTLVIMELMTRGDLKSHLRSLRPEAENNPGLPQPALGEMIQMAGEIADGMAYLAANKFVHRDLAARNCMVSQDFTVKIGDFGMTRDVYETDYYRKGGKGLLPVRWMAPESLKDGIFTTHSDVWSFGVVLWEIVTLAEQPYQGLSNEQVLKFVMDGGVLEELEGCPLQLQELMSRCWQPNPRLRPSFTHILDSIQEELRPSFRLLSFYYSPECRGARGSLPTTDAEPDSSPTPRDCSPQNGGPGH
Dual specificity mitogen-activated protein kinase kinase 1 (Homo sapiens), sequence (Q02750 whole entry): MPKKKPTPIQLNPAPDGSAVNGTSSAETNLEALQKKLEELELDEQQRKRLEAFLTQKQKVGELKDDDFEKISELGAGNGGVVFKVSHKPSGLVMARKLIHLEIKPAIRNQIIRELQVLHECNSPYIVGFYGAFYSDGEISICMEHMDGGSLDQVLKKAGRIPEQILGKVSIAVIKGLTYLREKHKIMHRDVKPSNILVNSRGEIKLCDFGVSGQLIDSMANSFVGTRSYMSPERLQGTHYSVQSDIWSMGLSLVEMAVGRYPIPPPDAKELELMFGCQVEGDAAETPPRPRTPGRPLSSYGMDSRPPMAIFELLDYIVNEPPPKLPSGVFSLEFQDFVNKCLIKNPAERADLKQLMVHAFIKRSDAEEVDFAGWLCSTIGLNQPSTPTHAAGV

As to `CC(C)c1noc(-c2ccc(F)cc2)c1-c1ccncc1`, the values for the Activity in test [1], in test [2] and in test [3] were 89%, 104% and 94%, respectively.

Consider `CC(C)c1onc(-c2ccc(F)cc2)c1-c1ccncc1`, for which the Activity in test [1] turned out to be 60%; in test [2], 101%; in test [3], 93%.

Consider `COc1ccc(/C=C/C(=O)Nc2cc(-c3[nH]c(SC)nc3-c3ccc(F)cc3)ccn2)c(OC)c1`, for which the Activity in test [4] worked out at 24%; in test [5] it was 100%. Further, in test [6], the inhibition amounted to 73%.

For the compound `COc1ccc(/C=C/C(=O)Nc2cc(-c3[nH]c([S+](C)[O-])nc3-c3ccc(F)cc3)ccn2)c(OC)c1` (configuration not stated), the Activity in test [4] was found to be 14%; in test [5] it was 102%. Also, the inhibition in test [6] was determined as 82%.
